Measurements from ChEMBL document CHEMBL4177578, “Synthesis, pharmacological activities and molecular docking studies of pyrazolyltriazoles as anti-bacterial and anti-inflammatory agents” (Bioorg Med Chem, 2017).
Converted amounts (≈) assume the structure as drawn. The source made the active and inactive calls. The calls are words filed in the database; no cut-off is given here.

How the values were obtained:
U-937 [1] = experiment: Anti-inflammatory activity in human U937 cells assessed as inhibition of LPS-induced TNFalpha production at 10 uM pre-incubated for 1 hr before LPS stimulation for 24 hrs by ELISA method; assay type: functional
In short: (§1)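 Human U937 cells grown in RPMI1640 with 10% FBS at 37 °C, 5% CO2. Differentiated with PMA 30 ng/ml for 24 h. Test compounds added for 1 h, then LPS 1 µg/ml for 24 h. TNF-α and IL-6 in supernatant measured by ELISA. Three independent experiments.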

Salmonella paratyphi [2] = experiment: Antimicrobial activity against Salmonella paratyphi at 1 mg/ml incubated for 20 to 30 mins followed by incubation for 24 hrs at 37 degC by agar plate method; assay type: functional, Salmonella enterica subsp. enterica serovar Paratyphi A; settings: for zone of inhibition at 1000 µg/mL: Salmonella enterica, read-out: DIZ; for diameter of the inhibition zone (DIZ): Salmonella enterica subsp. enterica serovar Paratyphi A
In short: (§2)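 Agar well diffusion on nutrient agar. Plates swabbed with 60 µL inoculum, 8 mm wells loaded with 100 µL sample at 1.0 mg/mL, streptomycin standard and control in separate wells. Plates held 20–30 min at 4 °C for diffusion, then 24 h at 37 °C. Zone diameter read in mm; triplicate.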

[3] = Anti-inflammatory activity at 50 ug/ml using bovine serum albumin and egg albumin proteins incubated at 37 degC for 20 mins and then heated to 95 degC for 20 mins by UV-visible Spectrophotometry based protein denaturation method; assay type: functional
In short: (§3)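 Albumin (bovine serum or egg) at 1% in 50 mM sodium phosphate buffer pH 6.4. Mixture is 0.1 ml test sample (1 mg/ml) plus 0.2 ml albumin, made to 5 ml with buffer. Held 37 °C for 20 min, then 95 °C for 20 min. Cooled to room temperature, turbidity read at 660 nm. % inhibition = (Abs control − Abs sample)/Abs control × 100. Triplicate, averaged.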

[4] = Anti-inflammatory activity at 100 ug/ml using bovine serum albumin and egg albumin proteins incubated at 37 degC for 20 mins and then heated to 95 degC for 20 mins by UV-visible Spectrophotometry based protein denaturation method; assay type: functional; in short: as §3
[5] = Anti-inflammatory activity using bovine serum albumin and egg albumin proteins incubated at 37 degC for 20 mins and then heated to 95 degC for 20 mins by UV-visible Spectrophotometry based protein denaturation method; assay type: functional; in short: as §3
U-937 [6] = experiment: Anti-inflammatory activity in human U937 cells assessed as inhibition of LPS-induced IL6 production at 10 uM pre-incubated for 1 hr before LPS stimulation for 24 hrs by ELISA method; assay type: functional; in short: as §1
Salmonella typhi [7] = experiment: Antimicrobial activity against Salmonella typhi at 1 mg/ml incubated for 20 to 30 mins followed by incubation for 24 hrs at 37 degC by agar plate method; assay type: functional, Salmonella enterica subsp. enterica serovar Typhi; settings: for zone of inhibition at 1000 µg/mL: Salmonella enterica, read-out: DIZ; for diameter of the inhibition zone (DIZ): Salmonella enterica subsp. enterica serovar Typhi; in short: as §2
Micrococcus luteus [8] = experiment: Antimicrobial activity against Micrococcus luteus at 1 mg/ml incubated for 20 to 30 mins followed by incubation for 24 hrs at 37 degC by agar plate method; assay type: functional
In short: (§4)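 Agar well diffusion on nutrient agar. Plates swabbed with 60 µL inoculum; 8 mm wells loaded with 100 µL of compound at 1.0 mg/mL. Held 20–30 min at 4 °C for diffusion, then 24 h at 37 °C. Inhibition zone diameter read in mm. Triplicate.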

Staphylococcus aureus = experiment: Antimicrobial activity against Staphylococcus aureus at 1 mg/ml incubated for 20 to 30 mins followed by incubation for 24 hrs at 37 degC by agar plate method; assay type: functional; in short: as §4
Micrococcus luteus [9] = experiment: Antimicrobial activity against Micrococcus luteus incubated for 12 to 16 hrs by tube dilution method; assay type: functional
In short: (§5)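 Tube dilution, serial from 500 to 1.9 µg/mL, plus drug-free control tube. Each tube inoculated with 1 mL culture at OD 0.2, incubated 37 °C for 12–16 h. MIC is the lowest concentration with no growth by turbidity. MBC is found by plating each tube on nutrient agar: the lowest concentration at which all cells are killed.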

Micrococcus luteus [10] = experiment: Antimicrobial activity against Micrococcus luteus incubated for 12 to 16 hrs followed by plating in nutrient agar by tube dilution method; assay type: functional; in short: as §5
Salmonella typhi [11] = experiment: Antimicrobial activity against Salmonella typhi incubated for 12 to 16 hrs by tube dilution method; assay type: functional; settings: Salmonella enterica subsp. enterica serovar Typhi
In short: (§6)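 Broth tube dilution, two-fold serial dilutions from 500 to 1.9 µg/mL plus a drug-free control tube. Each tube inoculated with 1 mL culture at OD 0.2 (~McFarland standard), 37 °C for 12-16 h. Turbidity compared with the control tube. MIC is the lowest concentration giving complete growth inhibition.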

Salmonella typhi [12] = experiment: Antimicrobial activity against Salmonella typhi incubated for 12 to 16 hrs followed by plating in nutrient agar by tube dilution method; assay type: functional; settings: Salmonella enterica subsp. enterica serovar Typhi
In short: (§7)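 After 12-16 h at 37 °C in tube dilution (500 to 1.9 µg/mL; 1 mL inoculum at OD 0.2), the culture from each tube was plated on nutrient agar. MBC is the concentration at which cells are completely killed.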

Salmonella paratyphi [13] = experiment: Antimicrobial activity against Salmonella paratyphi incubated for 12 to 16 hrs by tube dilution method; assay type: functional; settings: Salmonella enterica subsp. enterica serovar Paratyphi A; in short: as §6
Salmonella paratyphi [14] = experiment: Antimicrobial activity against Salmonella paratyphi incubated for 12 to 16 hrs followed by plating in nutrient agar by tube dilution method; assay type: functional; settings: Salmonella enterica subsp. enterica serovar Paratyphi A; in short: as §7

| SMILES | inhibition at 10 µM (U-937 [1]) [%] | zone of inhibition at 1000 µg/mL (Salmonella paratyphi [2]) [mm] | inhibition [3] | inhibition [4] | IC50 [5] | inhibition at 10 µM (U-937 [6]) [%] | zone of inhibition at 1000 µg/mL (Salmonella typhi [7]) [mm] | diameter of the inhibition zone (DIZ) (Micrococcus luteus [8]) | diameter of the inhibition zone (DIZ) (Staphylococcus aureus) | diameter of the inhibition zone (DIZ) (Salmonella typhi [7]) | diameter of the inhibition zone (DIZ) (Salmonella paratyphi [2]) | MIC (Micrococcus luteus [9]) | MBC (Micrococcus luteus [10]) | MIC (Salmonella typhi [11]) | MBC (Salmonella typhi [12]) | MIC (Salmonella paratyphi [13]) | MBC (Salmonella paratyphi [14]) |
| --- | --- | --- | --- | --- | --- | --- | --- | --- | --- | --- | --- | --- | --- | --- | --- | --- | --- |
| OCc1cn(-c2ccccc2)nc1-c1ccc(Cl)cc1 | 3.32 | 12 | 67.2% | 83.6% | 59.79 µg/mL (≈ 210 µM) | 24.1 |  |  |  |  |  |  |  |  |  |  |  |
| Cc1ccc(-c2nn(-c3ccccc3)cc2Cn2cc(CO)nn2)cc1 | 14.8 | 14 | 21.6% | 38.8% | 128.89 µg/mL (≈ 373 µM) | 42 | 15 |  |  |  |  |  |  |  |  |  |  |
| Cc1ccc(-n2cc(CO)c(-c3ccccc3)n2)cc1C | 8.35 | 12 | 66.4% | 83.6% | 59.79 µg/mL (≈ 215 µM) | 46.4 | 14.5 |  |  |  |  |  |  |  |  |  |  |
| Cc1ccc(-n2cc(CO)c(-c3ccccc3)n2)cc1 |  | 12.5 | 40.5% | 68.1% | 73.42 µg/mL (≈ 278 µM) | 23.8 | 17 |  |  |  |  |  |  |  |  |  |  |
| OCc1cn(-c2ccccc2)nc1-c1ccc(Cl)cc1Cl | 4.92 | 11.5 | 60.3% | 80.2% | 62.37 µg/mL (≈ 195 µM) | 18.3 | 13.5 |  |  |  |  |  |  |  |  |  |  |
| OCc1cn(Cc2cn(-c3ccccc3)nc2-c2ccc(Cl)cc2Cl)nn1 | 9.9 | 17 | 50.9% | 76.7% | 65.17 µg/mL (≈ 163 µM) | 39.6 | 14 |  |  |  |  |  |  |  |  |  |  |
| CCOC(=O)c1nnn(Cc2cn(-c3ccccc3)nc2-c2ccccc2)c1C(=O)OCC |  |  | inactive | inactive | Not Active |  |  | inactive | inactive | inactive | inactive | inactive | inactive | inactive | inactive | inactive | inactive |
| COc1ccc(-c2nn(-c3ccccc3)cc2CN=[N+]=[N-])cc1 |  |  | inactive | inactive | Not Active |  |  | inactive | inactive | inactive | inactive | inactive | inactive | inactive | inactive | inactive | inactive |
| [N-]=[N+]=NCc1cn(-c2ccccc2)nc1-c1ccc(Cl)cc1Cl |  |  | inactive | inactive | Not Active |  |  | inactive | inactive | inactive | inactive | inactive | inactive | inactive | inactive | inactive | inactive |
| CCOC(=O)c1nnn(Cc2cn(-c3ccc(C)cc3)nc2-c2ccccc2)c1C(=O)OCC |  |  | inactive | inactive | Not Active |  |  | inactive | inactive | inactive | inactive | inactive | inactive | inactive | inactive | inactive | inactive |
| CCOC(=O)c1nnn(Cc2cn(-c3ccccc3)nc2-c2ccc(C)cc2)c1C(=O)OCC |  |  | inactive | inactive | Not Active |  |  | inactive | inactive | inactive | inactive | inactive | inactive | inactive | inactive | inactive | inactive |
| c1ccc(-c2cn(Cc3cn(-c4ccccc4)nc3-c3ccccc3)nn2)cc1 |  |  | inactive | inactive | Not Active |  |  | inactive | inactive | inactive | inactive | inactive | inactive | inactive | inactive | inactive | inactive |
| CCOC(=O)c1nnn(Cc2cn(-c3ccccc3)nc2-c2ccc(OC)cc2)c1C(=O)OCC |  |  | inactive | inactive | Not Active |  |  | inactive | inactive | inactive | inactive | inactive | inactive | inactive | inactive | inactive | inactive |
| FC(F)(F)c1ccccc1-c1cn(Cc2cn(-c3ccccc3)nc2-c2ccccc2)nn1 |  |  | inactive | inactive | Not Active |  |  | inactive | inactive | inactive | inactive | inactive | inactive | inactive | inactive | inactive | inactive |
| COC(=O)c1nnn(Cc2cn(-c3ccccc3)nc2-c2ccc(OC)cc2)c1C(=O)OC |  |  | inactive | inactive | Not Active |  |  | inactive | inactive | inactive | inactive | inactive | inactive | inactive | inactive | inactive | inactive |
| OCc1cn(-c2ccccc2)nc1-c1ccccc1 | 1.44 | 14 | 75.9% | 87.9% | 56.86 µg/mL (≈ 227 µM) | 19.6 | 11.5 |  |  |  |  |  |  |  |  |  |  |
| CCOC(=O)c1nnn(Cc2cn(-c3ccc(Cl)cc3)nc2-c2ccccc2)c1C(=O)OCC |  |  | inactive | inactive | Not Active |  |  | inactive | inactive | inactive | inactive | inactive | inactive | inactive | inactive | inactive | inactive |
